ChEMBL document CHEMBL5136969, “A niclosamide-tobramycin hybrid adjuvant potentiates cefiderocol against P. aeruginosa” (2021)
Values after ≈ are worked out from the molar mass of the structure shown. Active and inactive are the calls of the source. No cut-off for these calls is given here.

Tests used:
[1] = tested on: Pseudomonas aeruginosa; assay: Antibacterial activity against MDR clinical isolate Pseudomonas aeruginosa PA260 assessed as reduction in bacterial growth after 18 hrs in presence of cefiderocol by microbroth dilution method; assay type: functional
How it was run: (§1)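 Checkerboard in MHB. Cefiderocol was 2-fold serially diluted along one axis and the adjuvant along the other. Inoculum was prepared from 0.5 McFarland saline suspensions diluted 1:50 in MHB, giving about 5 × 10^5 CFU/mL final. Plates ran 18 h at 37 °C, with turbidity confirmed at 590 nm. FIC = combination MIC ÷ MIC alone for each agent, and FIC index = sum of both. Interpretation: ≤0.5 synergy, >0.5–4 additive, >4 antagonism.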

[2] = tested on: Pseudomonas aeruginosa; assay: Antibacterial activity against MDR clinical isolate Pseudomonas aeruginosa PA109084 assessed as reduction in bacterial growth after 18 hrs by microbroth dilution method; assay type: functional
How it was run: (§2)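 CLSI broth microdilution. Overnight cultures were adjusted in saline to 0.5 McFarland, diluted 1:50 in Mueller-Hinton broth (MHB), and inoculated at about 5 × 10^5 CFU/mL. Agents were 2-fold serially diluted in MHB, mixed 1:1 with inoculum, and held at 37 °C for 18 h. MIC was the lowest concentration with no visible turbidity, confirmed at 590 nm.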

[3] = tested on: Pseudomonas aeruginosa; assay: Antibacterial activity against colistin-resistant clinical isolate Pseudomonas aeruginosa PA101243 assessed as reduction in bacterial growth after 18 hrs by microbroth dilution method; assay type: functional
How it was run: (§3)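 Broth microdilution per CLSI in Mueller-Hinton broth (MHB). Overnight cultures were adjusted to 0.5 McFarland in saline, diluted 1:50 in MHB, and added at about 5 × 10^5 CFU/mL final to equal volumes of 2-fold serial dilutions of agent. Incubation was 18 h at 37 °C. MIC was the lowest concentration with no visible turbidity, confirmed by absorbance at 590 nm.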

[4] = tested on: Pseudomonas aeruginosa; assay: Potentiation of vancomycin-induced antibiotic activity against Pseudomonas aeruginosa PAO1 assessed as MIC fold reduction at 8 ug/ml after 18 hrs by microbroth dilution method; assay type: functional; settings: dose 8 µg/ml
[5] = tested on: Pseudomonas aeruginosa; assay: Antibacterial activity against MDR clinical isolate Pseudomonas aeruginosa PA259 assessed as reduction in bacterial growth after 18 hrs by microbroth dilution method; assay type: functional; how it was run: as §2
[6] = tested on: Klebsiella pneumoniae; assay: Antibacterial activity against Klebsiella pneumoniae KP116381 assessed as reduction in bacterial growth after 18 hrs in presence of cefiderocol by microbroth dilution method; assay type: functional; how it was run: as §1
[7] = tested on: Acinetobacter baumannii; assay: Antibacterial activity against Acinetobacter baumannii ATCC 17978 assessed as potentiation of cefiderocol antibacterial activity by measuring FIC after 18 hrs by microbroth dilution method; assay type: functional
How it was run: (§4)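 Checkerboard in Mueller-Hinton broth: cefiderocol 2-fold diluted on one axis, adjuvant 2-fold on the other. Overnight cultures were adjusted to 0.5 McFarland in saline, diluted 1:50 in MHB, and inoculated at about 5 × 10^5 CFU/mL. Incubation was 18 h at 37 °C. Turbidity was read visually and confirmed at 590 nm. FIC index = FIC of antibiotic + FIC of adjuvant; ≤0.5 synergy, >4 antagonism.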

[8] = tested on: Pseudomonas aeruginosa; assay: Potentiation of aztreonam-induced antibiotic activity against Pseudomonas aeruginosa PAO1 assessed as MIC fold reduction at 8 ug/ml after 18 hrs by microbroth dilution method; assay type: functional; settings: dose 8 µg/ml
How it was run: (§5)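 Initial screen in MHB using a fixed 8 μg mL−1 of adjuvant combined with each antibiotic under 2-fold dilution. Broth microdilution used about 5 × 10^5 CFU/mL at 37 °C for 18 h, with visible turbidity read and confirmed at 590 nm. Fold-potentiation = antibiotic MIC alone ÷ antibiotic MIC with adjuvant.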

[9] = tested on: Escherichia coli; assay: Antibacterial activity against Escherichia coli 94474 assessed as reduction in bacterial growth after 18 hrs by microbroth dilution method; assay type: functional
How it was run: (§6)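 CLSI microbroth dilution in MHB. Overnight cultures were adjusted to 0.5 McFarland in saline, diluted 1:50, and inoculated at about 5 × 10^5 CFU/mL. Agents were 2-fold serially diluted and incubated 18 h at 37 °C. MIC is the lowest concentration without visible turbidity, confirmed by absorbance at 590 nm. Medium with and without cells served as controls.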

[10] = tested on: Escherichia coli; assay: Potentiation of cotrimoxazole-induced antibiotic activity against Escherichia coli ATCC 25922 assessed as MIC fold reduction at 8 ug/ml after 18 hrs by microbroth dilution method; assay type: functional; settings: dose 8 µg/ml
How it was run: (§7)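 Adjuvant held at a fixed 8 μg/mL while the antibiotic was 2-fold serially diluted in Mueller-Hinton broth (MHB), per CLSI microbroth dilution. Overnight cultures were adjusted in saline to 0.5 McFarland, then diluted 1:50 in MHB to about 5 × 10^5 CFU/mL final, and incubated 18 h at 37 °C. MIC was the lowest concentration with no visible turbidity, confirmed at 590 nm. Fold potentiation = MIC alone / MIC with adjuvant.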

[11] = tested on: Pseudomonas aeruginosa; assay: Antibacterial activity against MDR clinical isolate Pseudomonas aeruginosa PA100036 assessed as reduction in bacterial growth after 18 hrs by microbroth dilution method; assay type: functional; how it was run: as §3
[12] = tested on: Pseudomonas aeruginosa; assay: Potentiation of cotrimoxazole-induced antibiotic activity against Pseudomonas aeruginosa PAO1 assessed as MIC fold reduction at 8 ug/ml after 18 hrs by microbroth dilution method; assay type: functional; settings: dose 8 µg/ml; how it was run: as §7
[13] = tested on: Pseudomonas aeruginosa; assay: Potentiation of cefotaxime-induced antibiotic activity against […] Pseudomonas aeruginosa PAO1 assessed as MIC fold reduction at 8 ug/ml after 18 hrs by microbroth dilution method; assay type: functional, organism-based; settings: dose 8.0 µg/ml; how it was run: as §7
[14] = tested on: Acinetobacter baumannii; assay: Potentiation of linezolid-induced antibiotic activity against Acinetobacter baumannii ATCC 17978 assessed as MIC fold reduction at 8 ug/ml after 18 hrs by microbroth dilution method; assay type: functional; settings: dose 8 µg/ml; how it was run: as §7
[15] = tested on: Pseudomonas aeruginosa; assay: Antibacterial activity against MDR clinical isolate Pseudomonas aeruginosa PA86052 assessed as reduction in bacterial growth after 18 hrs in presence of cefiderocol by microbroth dilution method; assay type: functional; how it was run: as §1
[16] = tested on: Pseudomonas aeruginosa; assay: Potentiation of cefotaxime-induced antibiotic activity against MDR clinical isolate Pseudomonas aeruginosa PA260 assessed as MIC fold reduction at 8 ug/ml after 18 hrs by microbroth dilution method; assay type: functional, organism-based; settings: dose 8.0 µg/ml; how it was run: as §5
[17] = tested on: Escherichia coli; assay: Potentiation of colistin-induced antibiotic activity against Escherichia coli ATCC 25922 assessed as MIC fold reduction at 8 ug/ml after 18 hrs by microbroth dilution method; assay type: functional; settings: dose 8 µg/ml; how it was run: as §7
[18] = tested on: Escherichia coli; assay: Potentiation of cindamycin-induced antibiotic activity against Escherichia coli ATCC 25922 assessed as MIC fold reduction at 8 ug/ml after 18 hrs by microbroth dilution method; assay type: functional; settings: dose 8 µg/ml; how it was run: as §7
[19] = tested on: Staphylococcus epidermidis; assay: Antibacterial activity against methicillin-resistant Staphylococcus epidermidis 61589 assessed as reduction in bacterial growth after 18 hrs by microbroth dilution method; assay type: functional; how it was run: as §3
[20] = tested on: Pseudomonas aeruginosa; assay: Antibacterial activity against […] Pseudomonas aeruginosa PAO1 assessed as reduction in bacterial growth after 18 hrs in presence of cefiderocol by microbroth dilution method; assay type: functional; how it was run: as §1
[21] = tested on: Escherichia coli; assay: Antibacterial activity against Escherichia coli 94393 assessed as potentiation of cefiderocol antibacterial activity by measuring FIC after 18 hrs by microbroth dilution method; assay type: functional; how it was run: as §4
[22] = tested on: Escherichia coli; assay: Antibacterial activity against Escherichia coli ATCC 25922 assessed as potentiation of cefiderocol antibacterial activity by measuring FIC after 18 hrs by microbroth dilution method; assay type: functional; how it was run: as §4
[23] = tested on: Enterobacter cloacae; assay: Antibacterial activity against Enterobacter cloacae 118564 assessed as reduction in bacterial growth after 18 hrs by microbroth dilution method; assay type: functional; how it was run: as §6
[24] = tested on: Escherichia coli; assay: Potentiation of trimethoprim-induced antibiotic activity against Escherichia coli ATCC 25922 assessed as MIC fold reduction at 8 ug/ml after 18 hrs by microbroth dilution method; assay type: functional; settings: dose 8 µg/ml

In the case of `NC[C@H]1O[C@H](O[C@H]2[C@H](OCCCCc3cn(-c4ccc(NC(=O)c5cc(Cl)ccc5O)cc4)nn3)[C@@H](O[C@H]3O[C@H](CO)[C@@H](O)[C@H](N)[C@H]3O)[C@H](N)C[C@@H]2N)[C@H](N)C[C@@H]1O`, the MIC [1] is reported as 0.125 mg/L, the MIC [2] is reported as over 128 mg/L and the MIC [3] is reported as over 128 mg/L. The “fold change (FC)” value [4] was 4, the MIC [5] was over 128 mg/L and the MIC [6] was 0.25 mg/L. For the same compound, the FIC [7] was 0.25, the “fold change (FC)” value [8] was 4 and the MIC [9] was over 128 mg/L. For the same compound, the “fold change (FC)” value [10] was 4, the MIC [11] was over 128 mg/L and the “fold change (FC)” value [12] was 4. For the same compound, the Activity [13] was “Active”, the “fold change (FC)” value [14] was 4 and the MIC [15] was 0.25 mg/L. The Activity [16] was “Active”, the “fold change (FC)” value [17] was 4 and the “fold change (FC)” value [18] was 4. For the same compound, the MIC [19] was 128 mg/L (≈ 153 µM), the MIC [20] was 0.5 mg/L and the FIC [21] was 0.25. The FIC [22] was 0.5, the MIC [23] was over 128 mg/L and the “fold change (FC)” value [24] was 4.
